Results gathered from unrelated publications.
Compare with care: the assays were run in different laboratories.
Target: Protein kinase C delta type (PRKCD, Homo sapiens, UniProt Q05655)

| Structure (SMILES) | test | setting | quantity | value |
| --- | --- | --- | --- | --- |
| FC(F)(F)c1ccc2c(c1)nc(-c1cccnc1)n2C1CC1 | cell-free assay, competition with immobilised ligand | 1 µM | remaining binding | 100% |
| Cn1cncc1C1=CN(c2ncnc3[nH]cnc23)CCS1 | enzyme activity, inhibitor, radiometric | 50 nM | inhibition | 12.6% |
| Oc1ccc(-c2nc(-c3ccncc3)c(-c3ccc(F)cc3)[nH]2)cc1 | cell-free assay | 0.5 µM | remaining signal | 99.3% |
| CC/C(=N\NC(=O)NCc1cccc(O)c1)c1ccc(O)c(C)c1O | enzyme activity, inhibitor | 0.1 µM | inhibition | 24.6% |
| Cc1ccc(C(=O)NCc2ccsc2)cc1C#Cc1cn(C(C)C)c2ncnc(N)c12 | enzyme activity, inhibitor | 1 µM | activity vs control | 90% |
| CC(=O)Nc1c(C(C)=O)c(=O)n(C)c2nc(-c3ccc(Cl)cc3Cl)c(-c3ccc(Cl)cc3)cc12 | cell-free assay, competition with immobilised ligand | 1 µM | remaining binding | 100% |
| Cn1c2ccccc2c2c3c(c4c5ccccc5n(CCC#N)c4c21)CNC3=O | cell-free assay | 0.5 µM | remaining signal | 41.9% |
| COc1cc2ncnc(Nc3ccc(Oc4ccccc4)cc3C)c2cc1OC | enzyme activity, inhibitor | 1 µM | inhibition | 11% |
| Cc1sc(C(=O)NC2COC2)cc1-n1cc(NC(=O)Nc2c(F)cccc2Cl)cn1 | enzyme activity, inhibitor | 10 µM | remaining activity | 98% |
| Cn1cnc(Br)c1C1=CN(c2ncnc3[nH]cnc23)CCS1 | enzyme activity, inhibitor, radiometric | 2 µM | inhibition | 93.4% |
| CN1CC(Oc2cnc(C#N)cc2-c2ccn3nc(NC(=O)C4CC4)cc3c2)C1 | enzyme activity, inhibitor | 1 µM | inhibition | 3% |
| Cc1cnc(NC2CCOCC2)nc1-n1cnc(C(=O)NC(CN)c2cc(F)cc(Cl)c2)c1 (stereo not drawn) | enzyme activity, inhibitor, radiometric | 1 µM | remaining activity | 59% |
| O=C1NC(=O)c2cc(Nc3ccc(F)cc3)c(Nc3ccc(F)cc3)cc21 | cell-free assay | 0.5 µM | remaining signal | 98.2% |
| CCN(CC)c1ccc(C2=NNC(=O)CC2C)cc1[N+](=O)[O-] (stereo not drawn) | enzyme activity, inhibitor | 10 µM | remaining activity | 85% |
| N#Cc1ccc(Nc2ccc3[nH]c(=O)[nH]c3c2)c(Cl)c1 | cell-free assay, competition with immobilised ligand | 1 µM | remaining binding | 100% |
| CCCOc1ccc(OC)c(F)c1C(=O)c1ccc(C(=O)N[C@@H]2CNC[C@H]2NC(=O)c2ccc3[nH]ncc3c2)cc1 | enzyme activity, inhibitor | 50 nM | remaining activity | 103% |
| COCCOc1nc(-c2ccc(Cl)nc2)nc2c1CN(C(=O)c1ncn3ccccc13)CC2 | cell-free assay, competition with immobilised ligand | 0.1 µM | remaining binding | 100% |
| Cc1ccc(C(=O)Nc2ccc(CN3CCN(C)CC3)c(C(F)(F)F)c2)cc1C#Cc1cnc2cccnn12 | enzyme activity | 23.5 nM | remaining activity | 64% |
| Nc1c(C(=O)NCc2ccc(C(=O)NCCCC3CCCCC3)cc2)cnn1-c1ccccc1 | cell-free assay, competition with immobilised ligand | 0.1 µM | remaining binding | 88% |
| CC(C)(O)[C@H]1CC[C@H](Nc2ccc3ncc(-c4cccc(C(F)(F)F)c4)n3n2)CC1 | enzyme activity, inhibitor | 1 µM | remaining activity | 84.2% |
| O=C(O)[C@H]1[C@H](Cn2nnc3ccccc3c2=O)CC[C@@H]1C(=O)c1ccc(OCCC2CCOCC2)cc1 | cell-free assay, competition with immobilised ligand | 1 µM | remaining binding | 100% |
| Cc1cc(NC(=O)c2cccc3cc(-c4cccc5[nH]nc(N)c45)ccc23)ccc1F | enzyme activity, inhibitor | 0.1 µM | activity vs control | 108% |
| c1ccc(N2CCN(Cc3nc4ccccc4[nH]3)CC2)nc1 | cell-free assay, competition with immobilised ligand | 1 µM | remaining binding | 100% |
| CC(C)(C)c1nc(-c2cccc(NS(=O)(=O)c3c(F)cccc3F)c2F)c(-c2ccnc(N)n2)s1 | enzyme activity, inhibitor, radiometric | 1 µM | remaining activity | 119% |
